Assay results as given in PMC5593424 (Bioorganic & medicinal chemistry letters, 2017).

Columns and labels:
[1] = biological target: T1, eIF4A (Homo sapiens, UniProt P60842); assay: malachite green eIF4A ATPase assay; type: biochemical; conditions: for inhibition of eIF4A ATPase activity (IC50): 8-point dose-response, 500 nM eIF4A, 250 µM ATP
[2] = biological target: DDX39A (Homo sapiens, UniProt O00148); assay: ATPase dose-response against DDX39A; type: biochemical; conditions: 8-point dose-response
Sequence of DDX39A (O00148 whole entry, species assumed): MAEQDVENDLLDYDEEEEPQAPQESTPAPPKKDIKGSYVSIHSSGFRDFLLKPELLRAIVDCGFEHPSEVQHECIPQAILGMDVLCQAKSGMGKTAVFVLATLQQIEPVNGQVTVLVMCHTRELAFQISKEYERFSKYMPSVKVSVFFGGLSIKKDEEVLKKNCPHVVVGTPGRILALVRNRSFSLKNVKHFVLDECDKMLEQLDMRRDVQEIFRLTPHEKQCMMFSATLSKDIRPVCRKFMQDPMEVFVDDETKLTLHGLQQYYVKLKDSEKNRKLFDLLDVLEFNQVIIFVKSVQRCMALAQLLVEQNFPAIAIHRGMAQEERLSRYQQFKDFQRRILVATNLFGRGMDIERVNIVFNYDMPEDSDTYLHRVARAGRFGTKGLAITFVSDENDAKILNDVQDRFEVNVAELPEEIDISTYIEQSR

[3] = system: A549 lung cancer cells; assay: MTT cytotoxicity, A549; type: cell-based; conditions: 8-point dose response
Outline: (§1)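 Cells exposed to an 8-point dose-response of test compound; viability read by MTT. Percent survival plotted against compound concentration on semi-log axes, and LD50 taken from that curve.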

[4] = system: MDA-MA-468 breast cancer cells; assay: MTT cytotoxicity, MDA-MA-468; type: cell-based; conditions: MDA-MA-468, MTT, 8-point dose response
Outline: as §1

[5] = system: NCI-60 panel; conditions: cited from earlier work
[6] = biological target: T1, eIF4A; assay: fluorescence-dequenching eIF4A helicase assay; type: biochemical; conditions: 100 µM compound, relative to DMSO control, eIF4B and ATP
Outline: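 RNA unwinding assay: a fluorescently labelled RNA strand is annealed to a template beside a black-hole quencher. Adding eIF4A, eIF4B and ATP releases the strand and dequenches the fluorophore. A large excess of blank template prevents reannealing. Test compounds used at 100 μM.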

[7] = cited from earlier work

T1 sequence (P60842 whole entry): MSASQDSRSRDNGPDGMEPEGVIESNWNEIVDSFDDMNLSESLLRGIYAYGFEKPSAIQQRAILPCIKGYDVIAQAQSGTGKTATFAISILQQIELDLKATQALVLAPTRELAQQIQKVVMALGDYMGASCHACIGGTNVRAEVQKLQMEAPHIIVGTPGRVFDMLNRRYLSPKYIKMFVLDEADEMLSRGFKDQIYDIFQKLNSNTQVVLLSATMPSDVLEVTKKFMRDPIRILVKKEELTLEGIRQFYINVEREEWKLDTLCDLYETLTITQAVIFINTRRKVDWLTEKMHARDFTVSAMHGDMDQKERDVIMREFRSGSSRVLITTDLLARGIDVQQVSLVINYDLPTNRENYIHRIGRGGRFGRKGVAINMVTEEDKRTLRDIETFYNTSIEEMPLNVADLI

Row | Structure (SMILES) | inhibition of eIF4A ATPase activity (IC50) [1] | inhibition of DDX39A [2] | LD50 [3] | LD50 [4] | activity against the NCI-60 panel [5] | Ki [1] | inhibition of eIF4A helicase activity [6] | antibiotic activity [7]
1 | CC(C)=C[C@@H]1C[C@H](C)c2c(O)cc(C)c3c2C1=C(C)C(=O)C3=O [Compound 1, elisabatin A] | single-digit | modest inhibition | 40.2 µM | 35.2 µM | only modest activity | – | – | –
2 | C=C1CC[C@@](C)(c2cc(Br)c(C)cc2O)[C@H]1C [Compound 2, allolaurinterol] | single-digit | – | 41.4 µM | 31.7 µM | – | 3.86 µM | near complete inhibition | antibiotic activity
3 | C[C@H]1C[C@@]2(O[C@H]3C[C@H]4[C@@H]5CC[C@H]6C[C@H](O)CC[C@]6(C)[C@H]5[C@@H](O)C[C@]4(C)[C@H]3[C@@]2(C)O)OC1(C)C [Compound 3, hippuristanol, reference compound] | – | – | – | – | – | – | near complete inhibition | –
